From ChEMBL document CHEMBL1129541, “Synthesis and DNA interactions of benzimidazole dications which have activity against opportunistic infections” (J Med Chem, 1996)

How the values were obtained:
Nucleic Acid [1] = assay: Thermal melting temperature determined for (dG-C)4 at a concentration of 3*10e-6 M base pairs at a ratio of 0.6 compound per base pair; assay type: nucleic-acid assay
How it was run: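 d(G-C)4 at 3×10^-6 M in duplex, in MES buffer (0.01 M MES, 1×10^-3 M EDTA, pH 6.2) with 0.1 M NaCl. Compound at 0.6 per base pair. The UV absorbance melting curve is recorded in 1 cm quartz cells, with temperature monitored by a thermistor in a reference cuvette.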

Nucleic Acid [2] = assay: Thermal melting temperature for poly(A).poly(U) at a concentration of 5*10e-5) M base pairs at a ratio of 0.6 compound per base pair; assay type: nucleic-acid assay
How it was run: (§1)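 Polymers at 5×10^-5 M base pairs in MES buffer (0.01 M MES, 1×10^-3 M EDTA, pH 6.2) with 0.1 M NaCl. Compound at 0.6 per base pair. Samples are in 1 cm reduced-volume quartz cells. UV absorbance melting curves are recorded, with temperature followed by a thermistor in a reference cuvette.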

Nucleic Acid [3] = assay: Thermal melting temperature determined for poly(dA).poly(dT) at a concentration of 5*10e-5) M base pairs at a ratio of 0.6 compound per base pair; assay type: nucleic-acid assay; how it was run: as §1
Nucleic Acid [4] = assay: Binding constant for the sequence d(CGGAATTCGCG)2; parameters: unit not given here
Nucleic Acid [5] = assay: Thermal melting temperature for (dCGCGAATTCGCG)2 at a concentration of 3*10e-6 M base pairs at a ratio of one compound per oligomer duplex

## c1cc2[nH]c(-c3ccc4[nH]c(CCCCc5nc6cc(-c7nc8cc(C9=NCCN9)ccc8[nH]7)ccc6[nH]5)nc4c3)nc2cc1C1=NCCN1
Nucleic Acid [1]
  ΔTm: 0
Nucleic Acid [2]
  ΔTm: 0
Nucleic Acid [3]
  ΔTm: > 26
Nucleic Acid [4]
  K: 3.1e+08
Nucleic Acid [5]
  ΔTm: 20.8

## c1cc2[nH]c(-c3ccc4[nH]c(CCc5nc6cc(-c7nc8cc(C9=NCCN9)ccc8[nH]7)ccc6[nH]5)nc4c3)nc2cc1C1=NCCN1
Nucleic Acid [1]
  ΔTm: 0
Nucleic Acid [2]
  ΔTm: 0
Nucleic Acid [3]
  ΔTm: > 26
Nucleic Acid [4]
  K: 2e+09
Nucleic Acid [5]
  ΔTm: 28.5

## c1cc2[nH]c(CCCCc3nc4cc(C5=NCCN5)ccc4[nH]3)nc2cc1C1=NCCN1
Nucleic Acid [1]
  ΔTm: 0.5
Nucleic Acid [2]
  ΔTm: -1.5
Nucleic Acid [3]
  ΔTm: 25.5
Nucleic Acid [4]
  K: 5.2e+06
Nucleic Acid [5]
  ΔTm: 7.1

## N=C(N)c1ccc2[nH]c(-c3ccc4[nH]c(CCCCc5nc6cc(-c7nc8cc(C(=N)N)ccc8[nH]7)ccc6[nH]5)nc4c3)nc2c1
Nucleic Acid [1]
  ΔTm: 0
Nucleic Acid [2]
  ΔTm: 0
Nucleic Acid [3]
  ΔTm: > 26
Nucleic Acid [4]
  K: 4.5e+08
Nucleic Acid [5]
  ΔTm: 22.2

## c1cc2[nH]c(Cc3nc4cc(C5=NCCN5)ccc4[nH]3)nc2cc1C1=NCCN1
Nucleic Acid [1]
  ΔTm: 0
Nucleic Acid [2]
  ΔTm: -0.6
Nucleic Acid [3]
  ΔTm: 5.7
Nucleic Acid [4]
  K: 930000
Nucleic Acid [5]
  ΔTm: 2.8

## N=C(N)c1ccc2[nH]c(/C=C/c3nc4cc(C(=N)N)ccc4[nH]3)nc2c1
Nucleic Acid [1]
  ΔTm: -1.5
Nucleic Acid [2]
  ΔTm: 0
Nucleic Acid [3]
  ΔTm: > 26
Nucleic Acid [4]
  K: 5.3e+08
Nucleic Acid [5]
  ΔTm: 22.8

## N=C(N)c1ccc(OCCCCCOc2ccc(C(=N)N)cc2)cc1
Nucleic Acid [1]
  ΔTm: 0
Nucleic Acid [2]
  ΔTm: 0
Nucleic Acid [3]
  ΔTm: 12.8
Nucleic Acid [4]
  K: 2.3e+06
Nucleic Acid [5]
  ΔTm: 4.8

## N=C(N)c1ccc2[nH]c(CCc3nc4cc(C(=N)N)ccc4[nH]3)nc2c1
Nucleic Acid [1]
  ΔTm: 0.75
Nucleic Acid [2]
  ΔTm: -1.1
Nucleic Acid [3]
  ΔTm: > 26
Nucleic Acid [4]
  K: 7.6e+07
Nucleic Acid [5]
  ΔTm: 15.9

## N=C(N)c1ccc2[nH]c(CCCCc3nc4cc(C(=N)N)ccc4[nH]3)nc2c1
Nucleic Acid [1]
  ΔTm: 0.5
Nucleic Acid [2]
  ΔTm: -0.6
Nucleic Acid [3]
  ΔTm: 24.4
Nucleic Acid [4]
  K: 1.3e+07
Nucleic Acid [5]
  ΔTm: 10

## c1cc2[nH]c(CCc3nc4cc(C5=NCCN5)ccc4[nH]3)nc2cc1C1=NCCN1
Nucleic Acid [1]
  ΔTm: 0.7
Nucleic Acid [2]
  ΔTm: 0.9
Nucleic Acid [3]
  ΔTm: > 26
Nucleic Acid [4]
  K: 8.8e+07
Nucleic Acid [5]
  ΔTm: 16.4

## N=C(N)c1ccc(-c2cc3ccc(C(=N)N)cc3[nH]2)cc1
Nucleic Acid [1]
  ΔTm: 2.5
Nucleic Acid [2]
  ΔTm: 3.9
Nucleic Acid [3]
  ΔTm: > 26
Nucleic Acid [4]
  K: 4.5e+08
Nucleic Acid [5]
  ΔTm: 22.2

## N=C(N)c1ccc2nc(Cc3nc4ccc(C(=N)N)cc4[nH]3)[nH]c2c1
Nucleic Acid [1]
  ΔTm: 0
Nucleic Acid [2]
  ΔTm: -0.8
Nucleic Acid [3]
  ΔTm: 4.9
Nucleic Acid [4]
  K: 930000
Nucleic Acid [5]
  ΔTm: 2.8
